Key:
BT-549 = test: Antiproliferative activity against human BT549 cells after 48 hrs; assay type: functional; conditions: BT-549, 48 h
Procedure, shortened: (§1)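 NCI 60-cell screen. Cells were grown in RPMI 1640 with 5% FBS and 2 mM L-glutamine, then plated at 5,000–40,000 cells/well according to doubling time and preincubated for 24 h at 37 °C in 5% CO2. Compounds were dissolved in DMSO at 400× the top final concentration and tested at five 10-fold dilutions from 10−4 to 10−8 M for 48 h. Growth was read spectrophotometrically; GI50 is 50% net protein reduction.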

SK-MEL-28 = test: Antiproliferative activity against human SKMEL28 cells after 48 hrs; assay type: functional; conditions: SK-MEL-28, 48 h; procedure, shortened: as §1
OVCAR-3 = test: Antiproliferative activity against human OVCAR-3 cells after 48 hrs; assay type: functional; conditions: OVCAR-3, 48 h; procedure, shortened: as §1
SF-539 = test: Antiproliferative activity against human SF539 cells after 48 hrs; assay type: functional; conditions: SF-539, 48 h; procedure, shortened: as §1
MDA-MB-435 = test: Antiproliferative activity against human MDA-MB-435 cells after 48 hrs; assay type: functional; conditions: Homo sapiens, MDA-MB-435, 48 h; procedure, shortened: as §1
UACC-257 = test: Antiproliferative activity against human UACC257 cells after 48 hrs; assay type: functional; conditions: UACC-257, 48 h
Procedure, shortened: (§2)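 NCI 60-cell-line screen. Lines grown in RPMI 1640 with 5% fetal bovine serum and 2 mM L-glutamine, plated at 5,000–40,000 cells/well according to doubling time, left 24 h at 37 °C in 5% CO2. Drug stocks in DMSO at 400-fold the top final concentration. Five 10-fold dilutions, 10−4 to 10−8 M, incubated 48 h. Growth read spectrophotometrically as net protein; GI50 taken as 50% reduction.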

HT-29 = test: Antiproliferative activity against human HT29 cells after 48 hrs; assay type: functional; conditions: HT-29, 48 h; procedure, shortened: as §1
HCT-15 = test: Antiproliferative activity against human HCT15 cells after 48 hrs; assay type: functional; conditions: Homo sapiens, HCT-15, 48 h; procedure, shortened: as §1
OVCAR-5 = test: Antiproliferative activity against human OVCAR5 cells after 48 hrs; assay type: functional; conditions: OVCAR-5, 48 h; procedure, shortened: as §1
RXF 393 = test: Antiproliferative activity against human RXF393 cells after 48 hrs; assay type: functional; conditions: RXF 393, 48 h; procedure, shortened: as §1
RPMI-8226 = test: Antiproliferative activity against human RPMI8226 cells after 48 hrs; assay type: functional; conditions: RPMI-8226, 48 h; procedure, shortened: as §1
SNB-19 = test: Antiproliferative activity against human SNB19 cells after 48 hrs; assay type: functional; conditions: SNB-19, 48 h; procedure, shortened: as §1
T47D = test: Antiproliferative activity against human T47D cells after 48 hrs; assay type: functional; procedure, shortened: as §2
SF-268 = test: Antiproliferative activity against human SF268 cells after 48 hrs; assay type: functional; conditions: SF-268, 48 h; procedure, shortened: as §1
A549 = test: Antiproliferative activity against human A549 cells after 48 hrs; assay type: functional; conditions: A549, 48 h; procedure, shortened: as §1
NCI-H322M = test: Antiproliferative activity against human NCI-H322M cells after 48 hrs; assay type: functional; procedure, shortened: as §1
MDA-MB-231 = test: Antiproliferative activity against human MDA-MB-231 cells after 48 hrs; assay type: functional; conditions: MDA-MB-231, 48 h; procedure, shortened: as §1
PC-3 = test: Antiproliferative activity against human PC3 cells after 48 hrs; assay type: functional; conditions: PC-3, 48 h; procedure, shortened: as §1
DU-145 = test: Antiproliferative activity against human DU145 cells after 48 hrs; assay type: functional; conditions: DU-145, 48 h; procedure, shortened: as §1
UO-31 = test: Antiproliferative activity against human UO31 cells after 48 hrs; assay type: functional; conditions: UO-31, 48 h; procedure, shortened: as §2
SK-OV-3 = test: Antiproliferative activity against human SKOV3 cells after 48 hrs; assay type: functional; conditions: SK-OV-3, 48 h; procedure, shortened: as §1
Hs-578T = test: Antiproliferative activity against human HS578T cells after 48 hrs; assay type: functional; procedure, shortened: as §1
MOLT-4 = test: Antiproliferative activity against human MOLT4 cells after 48 hrs; assay type: functional; conditions: MOLT-4, 48 h; procedure, shortened: as §1
NCI-H23 = test: Antiproliferative activity against human NCI-H23 cells after 48 hrs; assay type: functional; conditions: NCI-H23, 48 h; procedure, shortened: as §1
MCF7 = test: Antiproliferative activity against human MCF7 cells after 48 hrs; assay type: functional, cell-based; conditions: MCF7, 48 h
CAKI-1 = test: Antiproliferative activity against human CAKI1 cells after 48 hrs; assay type: functional; conditions: CAKI-1, 48 h; procedure, shortened: as §1
M14 = test: Antiproliferative activity against human M14 cells after 48 hrs; assay type: functional; conditions: M14, 48 h; procedure, shortened: as §1
NCI-H226 = test: Antiproliferative activity against human NCI-H226 cells after 48 hrs; assay type: functional; conditions: NCI-H226, 48 h; procedure, shortened: as §1
COLO 205 = test: Antiproliferative activity against human COLO205 cells after 48 hrs; assay type: functional; conditions: COLO 205, 48 h; procedure, shortened: as §1
U-251 = test: Antiproliferative activity against human U251 cells after 48 hrs; assay type: functional; conditions: U-251, 48 h; procedure, shortened: as §2
OVCAR-4 = test: Antiproliferative activity against human OVCAR4 cells after 48 hrs; assay type: functional; conditions: OVCAR-4, 48 h; procedure, shortened: as §1
[1] = Antiproliferative activity against human NCI-ADR-RES cells after 48 hrs; assay type: functional; procedure, shortened: as §1
[2] = read-out: Log LC50 (the source's name) (converted)

## CCCCCCCCCCCCCCN[C@H](CO)[C@H](O)c1ccc([N+](=O)[O-])cc1.Cl
BT-549
  GI50: 1.51 µM
  LC50: 5.62 µM
BT-549; read-out: Log TGI (converted)
  TGI: 2.88 µM
SK-MEL-28
  GI50: 1.91 µM
  LC50: 6.03 µM
SK-MEL-28; read-out: Log TGI (converted)
  TGI: 3.39 µM
OVCAR-3
  GI50: 8.13 µM
  LC50: 100 µM
OVCAR-3; read-out: Log TGI (converted)
  TGI: 30.9 µM
SF-539
  GI50: 1.66 µM
  LC50: 6.03 µM
SF-539; read-out: Log TGI (converted)
  TGI: 3.16 µM
MDA-MB-435
  GI50: 1.91 µM
  LC50: 5.75 µM
MDA-MB-435; read-out: Log TGI (converted)
  TGI: 3.31 µM
UACC-257
  GI50: 4.27 µM
UACC-257; [2]
  CC50: 93.3 µM
UACC-257; read-out: Log TGI (converted)
  TGI: 20.9 µM
HT-29
  GI50: 1.86 µM
HT-29; read-out: Log TGI (converted)
  TGI: 3.47 µM
HCT-15
  GI50: 1.86 µM
HCT-15; read-out: Log TGI (converted)
  TGI: 3.47 µM
OVCAR-5
  GI50: 3.72 µM
OVCAR-5; [2]
  CC50: 72.4 µM
OVCAR-5; read-out: Log TGI (converted)
  TGI: 14.1 µM
RXF 393
  GI50: 1.82 µM
RXF 393; [2]
  CC50: 8.32 µM
RXF 393; read-out: Log TGI (converted)
  TGI: 3.89 µM
RPMI-8226
  GI50: 2.19 µM
RPMI-8226; [2]
  CC50: > 100 µM
RPMI-8226; read-out: Log TGI (converted)
  TGI: 4.68 µM
SNB-19
  GI50: 1.74 µM
SNB-19; read-out: Log TGI (converted)
  TGI: 3.55 µM
T47D
  GI50: 3.8 µM
T47D; [2]
  CC50: 87.1 µM
T47D; read-out: Log TGI (converted)
  TGI: 14.1 µM
SF-268
  GI50: 2.09 µM
  LC50: > 100 µM
SF-268; read-out: Log TGI (converted)
  TGI: 4.9 µM
A549
  GI50: 3.55 µM
A549; [2]
  CC50: > 100 µM
A549; read-out: Log TGI (converted)
  TGI: 19.5 µM
NCI-H322M
  GI50: 4.79 µM
NCI-H322M; [2]
  CC50: 42.7 µM
NCI-H322M; read-out: Log TGI (converted)
  TGI: 14.8 µM
MDA-MB-231
  GI50: 2 µM
  LC50 (50% lethal concentration): 7.76 µM
MDA-MB-231; read-out: Log TGI (converted)
  TGI: 3.89 µM
PC-3
  GI50: 1.74 µM
PC-3; read-out: Log TGI (converted)
  TGI: 3.16 µM
DU-145
  GI50: 1.55 µM
DU-145; [2]
  CC50: 5.37 µM
DU-145; read-out: Log TGI (converted)
  TGI: 2.88 µM
UO-31
  GI50: 4.27 µM
  LC50: 87.1 µM
UO-31; read-out: Log TGI (converted)
  TGI: 18.6 µM
SK-OV-3
  GI50: 8.91 µM
SK-OV-3; [2]
  CC50: 79.4 µM
SK-OV-3; read-out: Log TGI (converted)
  TGI: 27.5 µM
Hs-578T
  GI50: 2.09 µM
  LC50: 100 µM
Hs-578T; read-out: Log TGI (converted)
  TGI: 5.25 µM
MOLT-4
  GI50: 1.62 µM
  LC50: 7.59 µM
MOLT-4; read-out: Log TGI (converted)
  TGI: 3.55 µM
NCI-H23
  GI50: 14.5 µM
NCI-H23; [2]
  CC50: 83.2 µM
NCI-H23; read-out: Log TGI (converted)
  TGI: 34.7 µM
MCF7
  GI50: 1.91 µM
MCF7; read-out: Log TGI (converted)
  TGI: 3.47 µM
CAKI-1
  GI50: 7.59 µM
CAKI-1; [2]
  CC50: 67.6 µM
CAKI-1; read-out: Log TGI (converted)
  TGI: 24 µM
M14
  GI50: 2.04 µM
  LC50: 6.92 µM
M14; read-out: Log TGI (converted)
  TGI: 3.72 µM
NCI-H226
  GI50: 10.5 µM
NCI-H226; [2]
  CC50: 100 µM
NCI-H226; read-out: Log TGI (converted)
  TGI: 34.7 µM
COLO 205
  GI50: 1.78 µM
COLO 205; read-out: Log TGI (converted)
  TGI: 3.55 µM
U-251
  GI50: 1.86 µM
U-251; read-out: Log TGI (converted)
  TGI: 3.47 µM
OVCAR-4
  GI50: 1.91 µM
  LC50: 6.76 µM
OVCAR-4; read-out: Log TGI (converted)
  TGI: 3.55 µM
[1]
  GI50: 2.04 µM
  LC50: 8.91 µM
[1]; read-out: Log TGI (converted)
  TGI: 4.27 µM

— ChEMBL document CHEMBL1143122, “Novel analogs of D-e-MAPP and B13. Part 1: synthesis and evaluation as potential anticancer agents” (Bioorg Med Chem, 2008)
